Experiments:
[1] = test system: Rattus norvegicus; assay: Percent fall in systolic blood pressure, directly measured on carotid (iv on the jugular vein) of spontaneously hypertensive rats at 1 mg/kg after 10 minutes; type: functional, Artery
In short: (§1)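 Anesthetized (sodium pentobarbital, 70 mg/kg) male and female Okamoto SHR, 8 weeks old, 300–350 g. Given iv into the jugular vein in normal saline. Arterial pressure and cardiac rhythm are recorded directly from the carotid by polygraph at set times after dosing. Each is expressed as percent change from the pre-dose control value.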

[2] = test system: Rattus norvegicus; assay: Percent fall in systolic blood pressure, directly measured on carotid (iv on the jugular vein) of spontaneously hypertensive rats at 1 mg/kg after 90 minutes; type: functional, Artery; in short: as §1
[3] = test system: Rattus norvegicus; assay: Percent fall in systolic blood pressure, directly measured on carotid (iv on the jugular vein) of spontaneously hypertensive rats at 1 mg/kg after 45 minutes; type: functional, Artery; in short: as §1
[4] = test system: Rattus norvegicus; assay: Percent fall in systolic blood pressure, directly measured on carotid (iv on the jugular vein) of spontaneously hypertensive rats at 1 mg/kg after 15 minutes; type: functional, Artery; in short: as §1
[5] = test system: Rattus norvegicus; assay: Percent fall in systolic blood pressure, directly measured on carotid (iv on the jugular vein) of spontaneously hypertensive rats at 1 mg/kg after 75 minutes; type: functional, Artery; in short: as §1
[6] = test system: Rattus norvegicus; assay: Percent fall in systolic blood pressure, directly measured on carotid (iv on the jugular vein) of spontaneously hypertensive rats at 1 mg/kg after 30 minutes; type: functional, Artery; in short: as §1
[7] = test system: Rattus norvegicus; assay: Percent fall in systolic blood pressure, directly measured on carotid (iv on the jugular vein) of spontaneously hypertensive rats at 1 mg/kg after 5 minutes; type: functional, Artery; in short: as §1
[8] = test system: Rattus norvegicus; assay: Percent fall in systolic blood pressure, directly measured on carotid (iv on the jugular vein) of spontaneously hypertensive rats at 1 mg/kg after 60 minutes; type: functional, Artery; in short: as §1
[9] = test system: Rattus norvegicus; assay: Antihypertensive activity in spontaneously hypertensive rats (SHR) measured by percentage fall in arterial pressure (AP) at 25 mg/kg administered intraperitoneally at 5 h;No significance; type: functional, organism-based; design: dose 25 mg/kg; conditions: Artery
In short: (§2)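 Unanesthetized Okamoto-strain SHR, male and female, 8 weeks old, 300–350 g, systolic pressure ≥190 mmHg, heart rate 400–650 beats/min; five animals per dose. Given ip at 2.5 mL/kg, dissolved or suspended in normal saline or saline with 0.2% (carboxymethyl)cellulose and 1.0% Tween 80. Tail AP and CR recorded by mechanical transduction at set times; reported as percentage fall from control.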

[10] = species on record: Homo sapiens; assay: In vitro inhibition of platelet aggregation induced by […] (PRP incubated for 5 minutes at 37 degree C) at 10e-5 M; No significance; type: functional
[11] = test system: Rattus norvegicus; assay: Antihypertensive activity in spontaneously hypertensive rats (SHR) measured by percentage fall in arterial pressure (AP) at 25 mg/kg administered intraperitoneally at 1 h;No significance; type: functional, organism-based; design: dose 25 mg/kg; conditions: Artery; in short: as §2
[12] = test system: Rattus norvegicus; assay: Antihypertensive activity in spontaneously hypertensive rats (SHR) measured by percentage fall in cardiac rhythm (CR) at 25 mg/kg administered intraperitoneally at 5 h;No significance; type: functional, organism-based; design: dose 25 mg/kg; conditions: Heart
In short: (§3)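 Conscious SHR (Okamoto strain), 8 weeks old, male and female, 300–350 g, systolic BP ≥190 mmHg, CR 400–650 beats/min. Given ip or po at 2.5 mL/kg in normal saline or saline with 0.2% (carboxymethyl)cellulose and 1.0% Tween 80. Tail AP and CR recorded by mechanical transduction at 1, 3, 5 and 24 h, five animals per dose. Effect expressed as % fall versus control.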

[13] = test system: Rattus norvegicus; assay: Antihypertensive activity in spontaneously hypertensive rats (SHR) measured by percentage fall in cardiac rhythm (CR) at 25 mg/kg administered intraperitoneally at 1 h;No significance; type: functional, organism-based; design: dose 25 mg/kg; conditions: Heart; in short: as §2
[14] = test system: Rattus norvegicus; assay: Antihypertensive activity in spontaneously hypertensive rats (SHR) measured by percentage fall in cardiac rhythm (CR) at 25 mg/kg administered intraperitoneally at 24 h;No significance; type: functional, organism-based; design: dose 25 mg/kg; conditions: Heart; in short: as §2
[15] = test system: Rattus norvegicus; assay: Antihypertensive activity in spontaneously hypertensive rats (SHR) measured by percentage fall in arterial pressure (AP) at 25 mg/kg administered intraperitoneally at 24 h;No significance; type: functional, organism-based; design: dose 25 mg/kg; conditions: Artery; in short: as §2
[16] = species on record: Homo sapiens; assay: In vitro inhibition of platelet aggregation induced by AA (PRP incubated for 60 minutes at 37 degree C) at 10e-5 M; No significance; type: functional
In short: (§4)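 Human venous blood anticoagulated with 3.8% sodium citrate (1:9). PRP from centrifugation at 800 rpm for 10 min at room temperature. Count adjusted with PPP to […]. Compound in saline with 10% ethylene glycol is added to PRP and incubated at 37 °C before the agonist. Agonists: ADP 2×10^-5 M, AA 0.6 mM, PGH2 2.8 μM, adrenaline 0.6 μM. Born absorbance aggregometry; n = 5.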

[17] = test system: Rattus norvegicus; assay: Antihypertensive activity in spontaneously hypertensive rats (SHR) measured by percentage fall in cardiac rhythm (CR) at 25 mg/kg administered intraperitoneally at 3 h;No significance; type: functional, organism-based; design: dose 25 mg/kg; conditions: Heart; in short: as §3
[18] = test system: Rattus norvegicus; assay: Antihypertensive activity in spontaneously hypertensive rats (SHR) measured by percentage fall in arterial pressure (AP) at 25 mg/kg administered intraperitoneally at 3 h;No significance; type: functional, organism-based; design: dose 25 mg/kg; conditions: Artery; in short: as §2
[19] = test system: Rattus norvegicus; assay: Antihypertensive activity in spontaneously hypertensive rats (SHR) measured by percentage fall in cardiac rhythm (CR) at 25 mg/kg administered intraperitoneally at 3 h; type: functional, Heart; conditions: route intraperitoneal; in short: as §2
[20] = test system: Rattus norvegicus; assay: Antihypertensive activity in spontaneously hypertensive rats (SHR) measured by percentage fall in cardiac rhythm (CR) at 25 mg/kg administered perorally at 3 h; type: functional, Heart; conditions: route oral; in short: as §3
[21] = test system: Rattus norvegicus; assay: Antihypertensive activity in spontaneously hypertensive rats (SHR) measured by percentage fall in arterial pressure (AP) at 25 mg/kg administered perorally at 24 h; type: functional, Artery; conditions: route oral
In short: (§5)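 Oral dosing at 2.5 mL/kg to unanesthetized male and female Okamoto-strain SHR (8 weeks old, 300–350 g, systolic pressure ≥190 mmHg, heart rate 400–650 beats/min), five per dose. Vehicle was normal saline or saline with 0.2% (carboxymethyl)cellulose and 1.0% Tween 80. AP measured on the tail by mechanical transduction at set times; expressed as percentage fall from control.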

[22] = test system: Rattus norvegicus; assay: Antihypertensive activity in spontaneously hypertensive rats (SHR) measured by percentage fall in arterial pressure (AP) at 5 mg/kg administered intraperitoneally at 3 h; type: functional, Artery; conditions: route intraperitoneal; in short: as §2
[23] = test system: Rattus norvegicus; assay: Antihypertensive activity in spontaneously hypertensive rats (SHR) measured by percentage fall in cardiac rhythm (CR) at 25 mg/kg administered intraperitoneally at 5 h; type: functional, Heart; conditions: route intraperitoneal; in short: as §3
[24] = test system: Rattus norvegicus; assay: Antihypertensive activity in spontaneously hypertensive rats (SHR) measured by percentage fall in arterial pressure (AP) at 25 mg/kg administered perorally at 5 h; type: functional, Artery; conditions: route oral; in short: as §5
[25] = test system: Rattus norvegicus; assay: Antihypertensive activity in spontaneously hypertensive rats (SHR) measured by percentage fall in cardiac rhythm (CR) at 1 mg/kg administered intraperitoneally at 5 h; type: functional, Heart; conditions: route intraperitoneal; in short: as §2
[26] = test system: Rattus norvegicus; assay: Antihypertensive activity in spontaneously hypertensive rats (SHR) measured by percentage fall in cardiac rhythm (CR) at 5 mg/kg administered intraperitoneally at 3 h; type: functional, Heart; conditions: route intraperitoneal; in short: as §3
[27] = test system: Rattus norvegicus; assay: Antihypertensive activity in spontaneously hypertensive rats (SHR) measured by percentage fall in cardiac rhythm (CR) at 25 mg/kg administered intraperitoneally at 24 h; type: functional, Heart; conditions: route intraperitoneal; in short: as §2
[28] = test system: Rattus norvegicus; assay: Antihypertensive activity in spontaneously hypertensive rats (SHR) measured by percentage fall in arterial pressure (AP) at 25 mg/kg administered intraperitoneally at 5 h; type: functional, Artery; conditions: route intraperitoneal; in short: as §2
[29] = test system: Rattus norvegicus; assay: Antihypertensive activity in spontaneously hypertensive rats (SHR) measured by percentage fall in arterial pressure (AP) at 25 mg/kg administered perorally at 3 h; type: functional, Artery; conditions: route oral; in short: as §5
[30] = test system: Rattus norvegicus; assay: Antihypertensive activity in spontaneously hypertensive rats (SHR) measured by percentage fall in cardiac rhythm (CR) at 1 mg/kg administered intraperitoneally at 24 h; type: functional, Heart; conditions: route intraperitoneal; in short: as §2
[31] = test system: Rattus norvegicus; assay: Antihypertensive activity in spontaneously hypertensive rats (SHR) measured by percentage fall in arterial pressure (AP) at 25 mg/kg administered intraperitoneally at 3 h; type: functional, Artery; conditions: route intraperitoneal; in short: as §2
[32] = test system: Rattus norvegicus; assay: Antihypertensive activity in spontaneously hypertensive rats (SHR) measured by percentage fall in arterial pressure (AP) at 5 mg/kg administered intraperitoneally at 5 h; type: functional, Artery; conditions: route intraperitoneal; in short: as §2
[33] = test system: Rattus norvegicus; assay: Antihypertensive activity in spontaneously hypertensive rats (SHR) measured by percentage fall in arterial pressure (AP) at 25 mg/kg administered intraperitoneally at 24 h; type: functional, Artery; conditions: route intraperitoneal; in short: as §2
[34] = test system: Rattus norvegicus; assay: Antihypertensive activity in spontaneously hypertensive rats (SHR) measured by percentage fall in cardiac rhythm (CR) at 1 mg/kg administered intraperitoneally at 3 h; type: functional, Heart; conditions: route intraperitoneal; in short: as §2
[35] = test system: Rattus norvegicus; assay: Antihypertensive activity in spontaneously hypertensive rats (SHR) measured by percentage fall in arterial pressure (AP) at 5 mg/kg administered intraperitoneally at 24 h; type: functional, Artery; conditions: route intraperitoneal; in short: as §2
[36] = species on record: Homo sapiens; assay: In vitro inhibition of platelet aggregation induced by ADP-II (PRP incubated for 60 minutes at 37 degree C) at 10e-5 M; type: functional; conditions: 1 h; in short: as §4
[37] = species on record: Homo sapiens; assay: In vitro inhibition of platelet aggregation induced by ADP-II (PRP incubated for 5 minutes at 37 degree C) at 10e-5 M; type: functional; in short: as §4

Compound: NNc1[nH]ncc2c3cc(O)ccc3nc1-2
- Decrease in blood pressure [1]: 44%
- Decrease in blood pressure [2]: 56%
- Decrease in blood pressure [3]: 56%
- Decrease in blood pressure [4]: 60%
- Decrease in blood pressure [5]: 56%
- Decrease in blood pressure [6]: 56%
- Decrease in blood pressure [7]: 33%
- Decrease in blood pressure [8]: 67%

Compound: COc1ccc2c(c1)cc1c(NN)nncn12 [listing 1 of 2 here]
- Decrease in AP [9]: No significant values
- inhibition [10]: No significant values
- Decrease in AP [11]: No significant values
- Decrease in CR [12]: No significant values
- Decrease in CR [13]: No significant values
- Decrease in CR [14]: No significant values
- Decrease in AP [15]: No significant values
- inhibition [16]: No significant values
- Decrease in CR [17]: No significant values
- Decrease in AP [18]: No significant values

Compound: NNc1[nH]ncc2c3cc(OCc4ccccc4)ccc3nc1-2
- Decrease in CR [19]: 15%
- Decrease in CR [20]: 21%
- Decrease in AP [21]: 5%
- Decrease in AP [22]: 5%
- Decrease in CR [23]: 20%
- Decrease in AP [24]: 10%
- Decrease in CR [25]: 6%
- Decrease in CR [26]: 16%
- Decrease in CR [27]: 7%
- Decrease in AP [28]: 13%
- Decrease in AP [29]: 6%
- Decrease in CR [30]: 9%
- Decrease in AP [31]: 12%
- Decrease in AP [32]: 13%
- Decrease in AP [33]: 7%
- Decrease in CR [34]: 8%
- Decrease in AP [35]: 7%

Compound: COc1ccc2c(c1)cc1c(NN)nncn12 [listing 2 of 2 here]
- inhibition at 10 µM [36]: 100%
- inhibition at 10 µM [37]: 100%

From ChEMBL document CHEMBL1123757, “Selective thromboxane synthetase inhibitors and antihypertensive agents. New derivatives of 4-hydrazino-5H-pyridazino[4,5-b]indole, 4-hydrazinopyridazino[4,5-a]indole, and related compounds” (J Med Chem, 1987)
